Reference: ChEMBL document CHEMBL1122284, “Aromatic retinoic acid analogues. 2. Synthesis and pharmacological activity” (1983)

Tests used:
[1] = molecular target: T1, Ornithine decarboxylase (Mus musculus) (UniProt P00860); test: Percent inhibition of the induction of ornithine decarboxylase at 170 nmol in mouse dorsal epidermis (ODC assay); assay type: functional
T1 sequence (whole entry): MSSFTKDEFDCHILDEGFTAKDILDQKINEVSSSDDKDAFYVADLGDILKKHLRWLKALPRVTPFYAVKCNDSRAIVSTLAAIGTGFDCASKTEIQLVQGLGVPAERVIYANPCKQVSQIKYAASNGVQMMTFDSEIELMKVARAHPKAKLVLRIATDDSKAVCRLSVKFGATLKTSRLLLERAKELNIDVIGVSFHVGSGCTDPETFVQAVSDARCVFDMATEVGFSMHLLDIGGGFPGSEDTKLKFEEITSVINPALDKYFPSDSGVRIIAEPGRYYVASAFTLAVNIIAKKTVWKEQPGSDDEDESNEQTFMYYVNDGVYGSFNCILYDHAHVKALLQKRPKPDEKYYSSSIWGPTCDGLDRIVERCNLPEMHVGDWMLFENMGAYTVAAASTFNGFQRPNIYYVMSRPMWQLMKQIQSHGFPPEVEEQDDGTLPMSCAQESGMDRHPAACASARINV

Cricetinae gen. sp. [2] = test: Relative potency with respect to retinoic acid in hamster tracheal organ culture assay (TOC); assay type: functional, Cricetulus griseus, Trachea
[3] = molecular target: T1, Ornithine decarboxylase (Mus musculus); test: Percent inhibition of the induction of ornithine decarboxylase at 1.7 nmol in mouse dorsal epidermis (ODC assay); assay type: functional
[4] = molecular target: T1, Ornithine decarboxylase (Mus musculus); test: Percent inhibition of the induction of ornithine decarboxylase at 17 nmol dose in mouse dorsal epidermis (ODC assay); assay type: functional
Cricetinae gen. sp. [5] = test: Total cultures(13) versus active(13) at 10e-9 M conc. in hamster tracheal organ culture assay (TOC); assay type: functional, Trachea
How it was run: (§1)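 Tracheas from Syrian golden hamsters kept on a vitamin A deficient diet from birth to 30–32 days old. Cultured serum-free (CMRL 1066 with insulin, hydrocortisone, glutamine, antibiotics), one explant per dish, 50% O2/45% N2/5% CO2, 36 °C, rocked. 3 days without retinoid, then 7 days with retinoid, medium renewed three times. Histology on day 10. Active means keratin/keratohyaline granules absent. Usually duplicate, 6–7 tracheas per concentration.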

Cricetinae gen. sp. [6] = test: Total cultures(6) versus active(6) at 10e-8 M conc. in hamster tracheal organ culture assay (TOC); assay type: functional, Trachea; how it was run: as §1
Cricetinae gen. sp. [7] = test: Total cultures(0) versus active(7) at 10e-11 M conc. in hamster tracheal organ culture assay (TOC); assay type: functional, Trachea; how it was run: as §1
Cricetinae gen. sp. [8] = test: ED50 of retinoid required to effect reversal of keratinization; assay type: functional; how it was run: as §1
Cricetinae gen. sp. [9] = test: Total cultures(4) versus active(13) at 10e-10 M conc. in hamster tracheal organ culture assay (TOC); assay type: functional, Trachea; how it was run: as §1
Cricetinae gen. sp. [10] = test: Total cultures(2) versus active(12) at 10e-8 M conc. in hamster tracheal organ culture assay (TOC); assay type: functional, Trachea; how it was run: as §1
[11] = molecular target: T1, Ornithine decarboxylase (Mus musculus); test: Percent inhibition of the induction of ornithine decarboxylase in mouse dorsal epidermis (ODC assay); assay type: functional
Cricetinae gen. sp. [12] = test: Total cultures(0) versus active(12)at 10e-10 M conc. in hamster tracheal organ culture assay (TOC); assay type: functional, Trachea; how it was run: as §1
Cricetinae gen. sp. [13] = test: Total cultures(1) versus active (13)at 10e-9 M conc. in hamster tracheal organ culture assay (TOC); assay type: functional, Trachea; how it was run: as §1
Cricetinae gen. sp. [14] = test: Total cultures(14) versus active (10) at 10e-9 M conc. in hamster tracheal organ culture assay (TOC); assay type: functional, Trachea; how it was run: as §1
Cricetinae gen. sp. [15] = test: Total cultures(14) versus active (6) at 10e-10 M conc. in hamster tracheal organ culture assay (TOC); assay type: functional, Trachea; how it was run: as §1
Cricetinae gen. sp. [16] = test: Total cultures(13) versus active (13) at 10e-8 M conc. in hamster tracheal organ culture assay (TOC); assay type: functional, Trachea; how it was run: as §1
Cricetinae gen. sp. [17] = test: Total cultures(13) versus active (11) at 10e-8 M conc. in hamster tracheal organ culture assay (TOC); assay type: functional, Trachea; how it was run: as §1
Cricetinae gen. sp. [18] = test: Total cultures(14) versus active (5) at 10e-10 M conc. in hamster tracheal organ culture assay (TOC); assay type: functional, Trachea; how it was run: as §1
Cricetinae gen. sp. [19] = test: Total cultures(14) versus active (6) at 10e-9 M conc. in hamster tracheal organ culture assay (TOC); assay type: functional, Trachea; how it was run: as §1
Cricetinae gen. sp. [20] = test: Total cultures(7) versus active (7) at 10e-8 M conc. in hamster tracheal organ culture assay (TOC); assay type: functional, Trachea; how it was run: as §1
Cricetinae gen. sp. [21] = test: Total cultures(12) versus active (10) at 10e-9 M conc. in hamster tracheal organ culture assay (TOC); assay type: functional, Trachea; how it was run: as §1
Cricetinae gen. sp. [22] = test: Total cultures(13) versus active (8) at 10e-10 M conc. in hamster tracheal organ culture assay (TOC); assay type: functional, Trachea; how it was run: as §1
Cricetinae gen. sp. [23] = test: Total cultures(6) versus active (2) at 10e-11 M conc. in hamster tracheal organ culture assay (TOC); assay type: functional, Trachea; how it was run: as §1
Cricetinae gen. sp. [24] = test: Total cultures(9) versus active(14) at 10e-10 M conc. in hamster tracheal organ culture assay (TOC); assay type: functional, Trachea; how it was run: as §1
Cricetinae gen. sp. [25] = test: Total cultures (1)versus active(6) at 10e-11 M conc. in hamster tracheal organ culture assay (TOC); assay type: functional, Trachea; how it was run: as §1
Cricetinae gen. sp. [26] = test: Total cultures(11) versus active(13) at 10e-9 M conc. in hamster tracheal organ culture assay (TOC); assay type: functional, Trachea; how it was run: as §1
Cricetinae gen. sp. [27] = test: Total cultures(6) versus active (1) at 10e-11 M conc. in hamster tracheal organ culture assay (TOC); assay type: functional, Trachea; how it was run: as §1
Cricetinae gen. sp. [28] = test: Total cultures(6) versus active (5) at 10e-9 M conc. in hamster tracheal organ culture assay (TOC); assay type: functional, Trachea; how it was run: as §1
Cricetinae gen. sp. [29] = test: Total cultures(6) versus active (3) at 10e-10 M conc. in hamster tracheal organ culture assay (TOC); assay type: functional, Trachea; how it was run: as §1

inhibition of control [3] [%] | inhibition of control [4] [%] | SMILES | Relative activity (Cricetinae gen. sp. [2]) | ED50 (Cricetinae gen. sp. [8]) [pM] | further results
 | 80 | CCOC(=O)c1ccc(/C=C(C)/C=C/C2=C(C)CCCC2(C)C)cc1 | 1 | 6 | Active/total cultures (Cricetinae gen. sp. [5]): 100%; Active/total cultures (Cricetinae gen. sp. [6]): 100%; Active/total cultures (Cricetinae gen. sp. [7]): 0%; Active/total cultures (Cricetinae gen. sp. [9]): 31%
67 | 77 | CCOC(=O)c1ccc(/C=C(C)/C=C/C2=C(C)CCCC2(C)C)s1 | 3 | 20 | Active/total cultures (Cricetinae gen. sp. [14]): 71%; Active/total cultures (Cricetinae gen. sp. [15]): 43%; Active/total cultures (Cricetinae gen. sp. [16]): 100%
35 | 76 | CCOC(=O)c1ccc(/C=C(C)\C=C\C2=C(C)CCCC2(C)C)s1 | 0.3 | 20 | Active/total cultures (Cricetinae gen. sp. [17]): 85%; Active/total cultures (Cricetinae gen. sp. [18]): 36%; Active/total cultures (Cricetinae gen. sp. [19]): 43%
8 | 46 | CCOC(=O)c1ccc(/C=C(C)/C=C/C2=C(C)CCCC2(C)C)c(F)c1 | 5 | 6 | Active/total cultures (Cricetinae gen. sp. [24]): 64%; Active/total cultures (Cricetinae gen. sp. [6]): 100%; Active/total cultures (Cricetinae gen. sp. [25]): 17%; Active/total cultures (Cricetinae gen. sp. [26]): 85%

The remaining lines, values behind:

SMILES | inhibition of control [3] [%] | inhibition of control [4] [%] | Relative activity (Cricetinae gen. sp. [2]) | ED50 (Cricetinae gen. sp. [8]) [pM] | further results
CC1=C(/C=C/C(C)=C/c2ccc(C(=O)O)cc2)C(C)(C)CCC1 | 62 | 69 | 2 |  | inhibition of control [1]: 87%
CCOC(=O)c1ccc(/C(F)=C(C)\C=C\C2=C(C)CCCC2(C)C)cc1 |  | 16 | <0.1 | 20 | Active/total cultures (Cricetinae gen. sp. [10]): 17%; inhibition of control [11]: 5%; Active/total cultures (Cricetinae gen. sp. [12]): 0%; Active/total cultures (Cricetinae gen. sp. [13]): 8%
CCOC(=O)c1ccc(/C=C(C)/C=C/C2=C(C)CCCC2(C)C)c(OC)c1 | 21 | 39 | 5 | 6 | Active/total cultures (Cricetinae gen. sp. [20]): 100%; Active/total cultures (Cricetinae gen. sp. [21]): 83%; Active/total cultures (Cricetinae gen. sp. [22]): 62%; Active/total cultures (Cricetinae gen. sp. [23]): 33%
COc1cc(C(=O)O)ccc1/C=C(C)/C=C/C1=C(C)CCCC1(C)C | 9 | 37 | 3 | 10 | Active/total cultures (Cricetinae gen. sp. [27]): 17%; Active/total cultures (Cricetinae gen. sp. [28]): 83%; Active/total cultures (Cricetinae gen. sp. [29]): 50%
